This passage reports inhibition, MIC and Activity results from ChEMBL document CHEMBL1255454, “Systematic approach to optimizing specifically targeted antimicrobial peptides against Streptococcus mutans” (2010).

For orientation: MIC means the lowest concentration found to suppress growth. A low value points to inhibition by little substance.

The subject of experiment [1] is Streptococcus mutans. Description: Antimicrobial activity against Streptococcus mutans UA159 assessed as inhibition of bacterial biofilm formation at 25 uM after 3 mins by fluorescence assay. The class given is functional. The method, boiled down: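 S. mutans UA159 overnight culture was diluted 1:5,000 in TH with 1% sucrose and grown as biofilm for 24 h. Biofilms were exposed 3 min at room temperature to 25 µM fluorescein-labelled peptide in HEPES/NaHCO3/NaCl/MgCl2 buffer with 0.1% CTAB, pH 7.4, then washed twice. Green fluorescence images were taken and biofilm-associated green pixels quantified as binding intensity units.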

Experiment [2] has as its system Streptococcus mutans. Description: Antimicrobial activity against Streptococcus mutans UA159 after 16 to 20 hrs by broth microdilution assay. In kind it is functional. The method, boiled down:
(§1)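 Broth microdilution. Twofold peptide dilutions were made in 50% BHI–50% sterile water for oral streptococci and in 1× Mueller-Hinton broth for the other bacteria. First round 500 to 0.97 µg/ml; a second round of 64 to 0.5 µg/ml was run in some cases, reporting its mode. Inoculum ~1 × 10^5 CFU/ml, 37°C for 16–20 h. Read A600; MIC taken as complete inhibition or ≥90% turbidity reduction versus peptide-free control.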

Experiment [3] relates to Streptococcus sanguinis. Nature of the experiment: Antimicrobial activity against Streptococcus sanguinis NY101 after 16 to 20 hrs by broth microdilution assay. In kind it is functional. Put shortly:
as §1

For experiment [4], the system named is Streptococcus mitis. Nature of the experiment: Antimicrobial activity against Streptococcus mitis ATCC 903 after 16 to 20 hrs by broth microdilution assay. In kind it is functional. The method, boiled down: as §1
(In general: Broth dilution looks for growth in wells or tubes with falling amounts of substance.)

A short description of experiment [5]: Antimicrobial activity against Streptococcus gordonii Challis DL1 after 16 to 20 hrs by broth microdilution assay. The class given is functional, Streptococcus gordonii str. Challis. The method, boiled down:
as §1

In experiment [6] the test system is Staphylococcus aureus. Nature of the experiment: Antimicrobial activity against methicillin-resistant Staphylococcus aureus after 16 to 20 hrs by broth microdilution assay. In kind it is functional. Put shortly: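 MRSA grown aerobically in BHI at 37°C. Broth microdilution: 2-fold peptide dilutions in 1× Mueller-Hinton broth, first round 500 to 0.97 µg/ml; if activity below 62.5 µg/ml, sometimes a second round at 64 to 0.5 µg/ml, reporting the mode. Inoculum ~1 × 10^5 CFU/ml, 37°C for 16-20 h. A600 read. MIC = lowest concentration giving complete inhibition or ≥90% turbidity reduction versus peptide-free control.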

Experiment [7] deals with Pseudomonas aeruginosa. Description: Antimicrobial activity against Pseudomonas aeruginosa PAK after 16 to 20 hrs by broth microdilution assay. In kind it is functional. Put shortly:
as §1

The subject of experiment [8] is Streptococcus mutans. Nature of the experiment: Antimicrobial activity against Streptococcus mutans UA159 at 25 ug/ml after 30 mins by time-kill assay. In kind it is functional. The method, boiled down:
(§2)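 Time-kill. Overnight cultures were diluted in BHI to A600 0.08 and treated with peptide at 25 µg/ml for 30 s to 2 h. Aliquots were diluted 1:50 in BHI, held on ice, plated and counted after 24 h as surviving CFU/ml. Three independent experiments, mean with SD; unpaired Student t test.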

The subject of experiment [9] is Streptococcus mitis. Nature of the experiment: Antimicrobial activity against Streptococcus mitis ATCC 903 at 25 ug/ml after 30 mins by time-kill assay. In kind it is functional, organism-based. Put shortly:
as §2

For experiment [10], the system named is Streptococcus gordonii str. Challis. Description: Antimicrobial activity against Streptococcus gordonii Challis DL1 at 25 ug/ml after 30 mins by time-kill assay. In kind it is functional. Put shortly: as §2
Experiment [11] has as its system Streptococcus sanguinis. Description: Antimicrobial activity against Streptococcus sanguinis NY101 at 25 ug/ml after 30 mins by time-kill assay. In kind it is functional, organism-based. Put shortly:
as §2

In experiment [12] the test system is Streptococcus mutans. Nature of the experiment: Antimicrobial activity against Streptococcus mutans UA159 assessed as inhibition of viability of bacterial biofilm at 25 ug/ml treated for 1 min measured after 4 hrs. The class given is functional. Put shortly:
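S. mutans biofilms were seeded from overnight culture diluted 1:50 in TH broth with 0.5% sucrose, centrifuged, and grown 4 h anaerobically at 37°C. They were exposed to peptide in 1× PBS for about 1 min, washed, and given fresh TH broth without sucrose. Recovery was read as A600 after 4 h anaerobic incubation at 37°C. Three experiments; unpaired t test.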

The subject of experiment [13] is Streptococcus mutans. Nature of the experiment: Antimicrobial activity against Streptococcus mutans JM11 assessed as inhibition of bacterial biofilm formation at 50 uM after 10 mins. In kind it is functional. The method, boiled down:
(§3)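 Mixed-species biofilms were grown 24 h at 37°C anaerobically in TH with 50% filter-sterilized pooled human saliva and 1% sucrose. Inoculum: S. mutans JM11 at 1 × 10^6 CFU/well plus S. oralis, S. gordonii, S. sanguinis, S. mitis and S. salivarius at 2 × 10^5 CFU/well each. Survivors were plated on TH agar for total streptococci and on TH agar with 800 µg/ml spectinomycin for JM11. Detection limit 100 CFU/ml.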

Experiment [14] concerns Streptococcus oralis. Description: Antimicrobial activity against Streptococcus oralis assessed as inhibition of bacterial biofilm formation at 50 uM after 10 mins. The class given is functional. Put shortly:
as §3

Experiment [15] deals with Streptococcus gordonii. Description: Antimicrobial activity against Streptococcus gordonii assessed as inhibition of bacterial biofilm formation at 50 uM after 10 mins. In kind it is functional. The method, boiled down:
as §3

The test system of experiment [16] is Streptococcus sanguinis. Description: Antimicrobial activity against Streptococcus sanguinis assessed as inhibition of bacterial biofilm formation at 50 uM after 10 mins. In kind it is functional. The method, boiled down: as §3
The test system of experiment [17] is Streptococcus mitis. Description: Antimicrobial activity against Streptococcus mitis assessed as inhibition of bacterial biofilm formation at 50 uM after 10 mins. The class given is functional. The method, boiled down:
as §3

Experiment [18] deals with Streptococcus salivarius. Description: Antimicrobial activity against Streptococcus salivarius assessed as inhibition of bacterial biofilm formation at 50 uM after 10 mins. In kind it is functional. The method, boiled down:
as §3

Calls of active or inactive are those of the source. The rule behind the calls is not given here.

For H-FIKHFIHRFGGGFKKFWKWFRRF-NH2, the inhibition result in [1], in experiment [12] and in experiment [13] was “Active” in each case. In addition, the MIC in experiment [2] is 4 µg/mL; in [3], 16 µg/mL; in experiment [4], 32 µg/mL; in experiment [5], 62.5 µg/mL; in experiment [6], 16 µg/mL; in experiment [7], 62.5 µg/mL. The outcome in [8], in experiment [9], in experiment [10] and in experiment [11] was Active. The inhibition entry in experiment [14], in experiment [15], in experiment [16], in experiment [17] and in experiment [18] was “inactive” throughout.
H-FIKHFIHRFSATRWRWRWF-NH2: the inhibition entry in [1], in [12] and in [13] was “Active” in each case. The MIC in experiment [2] was 8 µg/mL; in experiment [3], 32 µg/mL; in [4] it was 16 µg/mL; in [5], 32 µg/mL; in [6], 125 µg/mL; in [7], 62.5 µg/mL. Moreover, the inhibition entry in experiment [14], in experiment [15], in experiment [16], in experiment [17] and in experiment [18] was “inactive” in each case.
For H-FKKFWKWFRRF-NH2, the inhibition entry in experiment [1], in experiment [12] and in experiment [13] was “Active” in each case. Also, the MIC worked out at 8 µg/mL in experiment [2]; 32 µg/mL in experiment [3]; 16 µg/mL in experiment [4]; 16 µg/mL in experiment [5]; 16 µg/mL in [6]; 32 µg/mL in experiment [7]. Further, the outcome in [8], in experiment [9], in experiment [10] and in experiment [11] was Active. The inhibition entry in experiment [14], in experiment [15], in experiment [16], in experiment [17] and in [18] was “inactive” each time.
